pIC50: −log10 of the molar value. The source made the active and inactive calls. No cut-off for these calls is given here.
Experiments:
HeLa S3 [1] = experiment: Induction of apoptosis in human HeLaS3 cells assessed as DNA fragmentation after 48 hrs by agarose gel electrophoresis; format: functional, cell-based
Method in brief: (§1)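 HeLa S-3 cells exposed for 12–48 h, then pellets lysed in 0.6% sarcosine, 20 mM Tris-HCl pH 7.4, 20 mM EDTA. Lysate treated with RNase A for 2 h at 50 °C, then proteinase K overnight at 50 °C. DNA extracted with phenol/chloroform, run on 2% agarose in TAE at 50 V, stained with ethidium bromide, and visualised under UV.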

[2] = Cell cycle arrest in human HeLaS3 cells assessed as accumulation at sub-G1 phase at 5 uM after 24 hrs by flow cytometry; format: functional, cell-based; conditions: HeLa S3
Method in brief: (§2)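 HeLa S-3 cells exposed for 6, 12 or 24 h. Cells washed twice in ice-cold PBS, fixed in ice-cold 70% ethanol, and resuspended with 0.1 mg/ml RNase. Stained with […] PI and analysed by flow cytometry. Phase distribution (sub-G1, G1, S, G2/M) is reported as percentage of cells. Controls were untreated.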

[3] = Cell cycle arrest in human HeLaS3 cells assessed as accumulation at S phase at 5 uM after 24 hrs by flow cytometry; format: functional, cell-based; conditions: HeLa S3; method in brief: as §2
[4] = Cell cycle arrest in human HeLaS3 cells assessed as accumulation at S phase at 1 uM after 12 hrs by flow cytometry; format: functional, cell-based; conditions: HeLa S3; method in brief: as §2
[5] = Cell cycle arrest in human HeLaS3 cells assessed as accumulation at sub-G1 phase at 5 uM after 6 hrs by flow cytometry; format: functional, cell-based; conditions: HeLa S3; method in brief: as §2
[6] = Cell cycle arrest in human HeLaS3 cells assessed as accumulation at S phase at 1 uM after 24 hrs by flow cytometry; format: functional, cell-based; conditions: HeLa S3; method in brief: as §2
[7] = Cell cycle arrest in human HeLaS3 cells assessed as accumulation at S phase at 5 uM after 12 hrs by flow cytometry; format: functional, cell-based; conditions: HeLa S3; method in brief: as §2
[8] = Cell cycle arrest in human HeLaS3 cells assessed as accumulation at G1 phase at 1 uM after 12 hrs by flow cytometry; format: functional, cell-based; conditions: HeLa S3; method in brief: as §2
[9] = Cell cycle arrest in human HeLaS3 cells assessed as accumulation at sub-G1 phase at 1 uM after 24 hrs by flow cytometry; format: functional, cell-based; conditions: HeLa S3; method in brief: as §2
HeLa S3 [10] = experiment: Induction of apoptosis in human HeLaS3 cells assessed as appearance of fragmented nuclei at 10 times IC50 after 48 hrs by Hoechst staining; format: functional, cell-based
Method in brief: (§3)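 Stained with Hoechst 33342 (1 µg/ml) for 40 min at 37 °C. Nuclei were examined by confocal laser microscopy, and apoptosis was scored from chromatin condensation and fragmented nuclei.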

HeLa S3 [11] = experiment: Induction of apoptosis in human HeLaS3 cells assessed as appearance of fragmented nuclei at 5 times IC50 after 48 hrs by Hoechst staining; format: functional, cell-based; method in brief: as §3
[12] = Cell cycle arrest in human HeLaS3 cells assessed as accumulation at G1 phase at 1 uM after 24 hrs by flow cytometry; format: functional, cell-based; conditions: HeLa S3; method in brief: as §2
[13] = Cell cycle arrest in human HeLaS3 cells assessed as accumulation at sub-G1 phase at 5 uM after 12 hrs by flow cytometry; format: functional, cell-based; conditions: HeLa S3; method in brief: as §2
[14] = Cell cycle arrest in human HeLaS3 cells assessed as accumulation at G2/M phase at 5 uM after 24 hrs by flow cytometry; format: functional, cell-based; conditions: HeLa S3; method in brief: as §2
[15] = Cell cycle arrest in human HeLaS3 cells assessed as accumulation at G2/M phase at 5 uM after 6 hrs by flow cytometry; format: functional, cell-based; conditions: HeLa S3; method in brief: as §2
[16] = Cell cycle arrest in human HeLaS3 cells assessed as accumulation at G2/M phase at 5 uM after 12 hrs by flow cytometry; format: functional, cell-based; conditions: HeLa S3; method in brief: as §2
[17] = Cell cycle arrest in human HeLaS3 cells assessed as accumulation at G2/M phase at 1 uM after 6 hrs by flow cytometry; format: functional, cell-based; conditions: HeLa S3; method in brief: as §2
[18] = Cell cycle arrest in human HeLaS3 cells assessed as effect on cdk2 protein level at 5 times IC50 by Western blot method; format: functional, cell-based; conditions: HeLa S3
Method in brief: (§4)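 HeLa S-3 cells treated for 24 h at 5-fold the IC50, alongside non-treated controls. Cells lysed in RIPA buffer (pH 8.0) with protease inhibitors and the whole-cell extract separated by SDS-PAGE, then transferred to PVDF. Blots blocked in 5% skim milk/TTBS and probed with anti-cdc2, cdk2 or cleaved caspase-3 antibodies (1:1000). β-actin (1:5000) served as loading control. Detection by HRP secondary antibody and ECL.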

[19] = Cell cycle arrest in human HeLaS3 cells assessed as accumulation at S phase at 1 uM after 6 hrs by flow cytometry; format: functional, cell-based; conditions: HeLa S3; method in brief: as §2
[20] = Cell cycle arrest in human HeLaS3 cells assessed as accumulation at sub-G1 phase at 1 uM after 6 hrs by flow cytometry; format: functional, cell-based; conditions: HeLa S3; method in brief: as §2
[21] = Cell cycle arrest in human HeLaS3 cells assessed as accumulation at G1 phase at 5 uM after 6 hrs by flow cytometry; format: functional, cell-based; conditions: HeLa S3; method in brief: as §2
[22] = Cell cycle arrest in human HeLaS3 cells assessed as accumulation at G1 phase at 5 uM after 24 hrs by flow cytometry; format: functional, cell-based; conditions: HeLa S3; method in brief: as §2
HeLa S3 [23] = experiment: Induction of apoptosis in human HeLaS3 cells assessed as DNA fragmentation after 24 hrs by agarose gel electrophoresis; format: functional, cell-based; method in brief: as §1
[24] = Cell cycle arrest in human HeLaS3 cells assessed as accumulation at G2/M phase at 1 uM after 12 hrs by flow cytometry; format: functional, cell-based; conditions: HeLa S3; method in brief: as §2
[25] = Cell cycle arrest in human HeLaS3 cells assessed as accumulation at G1 phase at 1 uM after 6 hrs by flow cytometry; format: functional, cell-based; conditions: HeLa S3; method in brief: as §2
[26] = Cell cycle arrest in human HeLaS3 cells assessed as accumulation at sub-G1 phase at 1 uM after 12 hrs by flow cytometry; format: functional, cell-based; conditions: HeLa S3; method in brief: as §2
[27] = Cell cycle arrest in human HeLaS3 cells assessed as accumulation at G1 phase at 5 uM after 12 hrs by flow cytometry; format: functional, cell-based; conditions: HeLa S3; method in brief: as §2
HeLa S3 [28] = experiment: Induction of apoptosis in human HeLaS3 cells assessed as cleaved caspase-3 at 5 times IC50 by Western blot method; format: functional, cell-based; method in brief: as §4
[29] = Cell cycle arrest in human HeLaS3 cells assessed as accumulation at G2/M phase at 1 uM after 24 hrs by flow cytometry; format: functional, cell-based; conditions: HeLa S3; method in brief: as §2
[30] = Cell cycle arrest in human HeLaS3 cells assessed as accumulation at S phase at 5 uM after 6 hrs by flow cytometry; format: functional, cell-based; conditions: HeLa S3; method in brief: as §2
[31] = Cell cycle arrest in human HeLaS3 cells assessed as increase in cdc2 protein level at 5 times IC50 by Western blot method; format: functional, cell-based; conditions: HeLa S3; method in brief: as §4
[32] = Antitumor activity against human HeLaS3 cells after 24 to 72 hrs by MTT assay; format: functional, cell-based, HeLa S3
Method in brief: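 HeLa S-3 cells (MEM, 10% FBS, HEPES, NEAA, 2 mM L-glutamine, 5% CO2, 37 °C) seeded at 2 × 10⁴ cells/ml and cultured 3 h before exposure for 24–72 h at 37 °C. MTT (2 mg/ml) added for 4 h at 37 °C, formazan dissolved in DMSO, A540 read. Viability is expressed as % of control. IC50 is the concentration giving 50% growth inhibition, mean ± S.D. of four independent experiments run in triplicate.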

HeLa S3 [33] = experiment: Induction of apoptosis in human HeLaS3 cells assessed as DNA fragmentation upto 48 hrs by agarose gel electrophoresis; format: functional, cell-based; method in brief: as §1

Compound	Activity [2] [%]	Activity [3] [%]	Activity [4] [%]	Activity [5] [%]	Activity [6] [%]	Activity [7] [%]	Activity [8] [%]	Activity [9] [%]	Activity (HeLa S3 [10])	Activity (HeLa S3 [11])	Activity [12] [%]	Activity [13] [%]	Activity [14] [%]	Activity [15] [%]	Activity [16] [%]	Activity [17] [%]	Activity [19] [%]	Activity [20] [%]	Activity [21] [%]	pIC50 ([32]; Homo sapiens, HeLa S3)	further results
C[n+]1cc2[nH]c3ccccc3c2cc1NCc1ccccc1 [listing 1 of 3 here]	6.9	3.6	8.7	2.8	13.6	10	7.8	34.6	Active	Active	38.4	3.2	82.3	50.5	78.5	46.1	21.9	4.7	29.7	–	Activity (HeLa S3 [1]): Active; Activity [18]: inactive; Activity [22]: 4.4%; Activity (HeLa S3 [23]): inactive; Activity [24]: 73.5%; Activity [25]: 31.5%; Activity [26]: 10.3%; Activity [27]: 6.1%; Activity (HeLa S3 [28]): Active; Activity [29]: 13.8%; Activity [30]: 13.8%; Activity [31]: Active
C[n+]1cc2[nH]c3ccccc3c2cc1NCc1ccccc1 [listing 2 of 3 here]	–	–	–	–	–	–	–	–	–	–	–	–	–	–	–	–	–	–	–	–	pIC50 ([32]; hela s3): 4.00
c1ccc2c(c1)[nH]c1cnc(NCC3CCCCC3)cc12	2.8	13.8	10.5	2.6	14.7	12.3	58.4	1.7	Active	inactive	68.2	3	50.5	31.4	27.4	23.1	19.7	3.5	51	5.28	Activity (HeLa S3 [33]): inactive; Activity [22]: 29.7%; Activity [24]: 28.9%; Activity [25]: 48.4%; Activity [26]: 2.5%; Activity [27]: 56.7%; Activity (HeLa S3 [28]): inactive; Activity [29]: 15.7%; Activity [30]: 12.7%
CC(C)(C)OC(=O)NCCOc1cccc(CNc2cc3c(cn2)[nH]c2ccccc23)c1	–	–	–	–	–	–	–	–	–	–	–	–	–	–	–	–	–	–	–	4.80	–
C[n+]1cc2[nH]c3ccccc3c2cc1NCc1ccccc1 [listing 3 of 3 here]	–	–	–	–	–	–	–	–	–	–	–	–	–	–	–	–	–	–	–	–	pIC50 ([32]; hela s3): 6.27
CC(C)(C)OC(=O)NCCOc1ccc(CNc2cc3c(cn2)[nH]c2ccccc23)cc1	–	–	–	–	–	–	–	–	–	–	–	–	–	–	–	–	–	–	–	4.38	–
c1ccc(CCCNc2cc3c(cn2)[nH]c2ccccc23)cc1	–	–	–	–	–	–	–	–	–	–	–	–	–	–	–	–	–	–	–	4.68	–
Oc1cccc(CNc2cc3c(cn2)[nH]c2ccccc23)c1	21.3	6.8	10.7	3.5	17.4	8.9	48.8	7.5	Active	Active	58.5	5.9	53.3	52.9	76.7	36.3	20	8.2	27.3	6.04	Activity [18]: inactive; Activity [22]: 15.8%; Activity (HeLa S3 [23]): Active; Activity [24]: 31.3%; Activity [25]: 36.2%; Activity [26]: 9.5%; Activity [27]: 7.2%; Activity (HeLa S3 [28]): Active; Activity [29]: 17.1%; Activity [30]: 14.1%; Activity [31]: Active
COC(=O)c1ccc(CNc2cc3c(cn2)[nH]c2ccccc23)cc1	–	–	–	–	–	–	–	–	–	–	–	–	–	–	–	–	–	–	–	4.35	–

Source: ChEMBL document CHEMBL1667761, “3-benzylamino-β-carboline derivatives induce apoptosis through G2/M arrest in human carcinoma cells HeLa S-3” (Eur J Med Chem, 2011)
